Key:
[1] = test system: patients with previously untreated CLL; experiment: Phase 2 randomized three-arm trial: investigator-assessed best response; assay type: in vivo, human
How it was run: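 Open-label multicenter trial, randomized 1:1:1 and stratified by Binet stage and del(17p)/del(11q) (interphase FISH on marrow aspirates). Rituximab 375 mg/m2 week 1, then 500 mg/m2 weekly weeks 2–8, alone or with oral navitoclax (100 mg daily lead-in week, then 250 mg daily for 12 weeks). Investigator response by updated iwCLL at week 12, then every 12 weeks. ORR (CR+PR) with 95% CI; PFS by Kaplan–Meier.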

[2] = test system: patients with previously untreated CLL; set-up: species or system human; details: in vivo
[3] = test system: patients with CLL, BCL2 protein low or high subgroups; experiment: Association of baseline BCL2 protein expression; assay type: in vivo, human; details: arm A (n = 24) / arms B + C pooled (n = 31)
How it was run: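 Baseline bone marrow aspirates (optional consent), fresh: intracellular BCL2 staining by flow cytometry at a central lab within 72 h of collection, gated on CD19/CD5-positive CLL cells. Low/high subgroups split at median expression. Rituximab 375 mg/m2 week 1, then 500 mg/m2 weekly weeks 2–8, ± oral navitoclax (100 mg/day lead-in, then 250 mg/day). Odds ratios of objective response by logistic regression.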

[4] = in vivo
[5] = Navitoclax plasma pharmacokinetics; assay type: in vivo, human; details: for AUC / Cmax / Tmax: human, plasma, po
[6] = test system: patients with relapsed/refractory CLL; details: phase 1 study, single-agent navitoclax; cited from earlier work
BCL2 = details: statement in discussion; cited from earlier work
BCLXL = details: statement in discussion; cited from earlier work
[7] = ITT population, arm A (n = 40) / arm B (n = 38; navitoclax 12 weeks)
[8] = patients with del(17p), arm A (n = 11) / arm B (n = 12; navitoclax 12 weeks)

## rituximab
[1]; [7]
  Best response: Missing: 3 (8) n (%)
  Complete response (CR): 0 (0) n (%)
  Partial response (PR): 14 (35) n (%)
  Progressive disease: 2 (5) n (%)
  Stable disease: 21 (53) n (%)
[1]; arm A / arm B (navitoclax daily for 12 weeks)
  Overall response rate (complete [CR] and partial [PR]), investigator-assessed: 35%
[1]; [8]
  Best response: Missing: 0 (0) n (%)
  Complete response (CR): 0 (0) n (%)
  Partial response (PR): 2 (18) n (%)
  Progressive disease: 1 (9) n (%)
  Stable disease: 8 (73) n (%)
[2]
  Anemia/worsening of anemia: 2 (5) n (%)
  Any AEs: 33 (87) n (%)
  Any SAEs: 5 (13) n (%)
  Asthenia: 0 (0) n (%)
  Chills: 0 (0) n (%)
  Diarrhea: 0 (0) n (%)
  GI and abdominal pain: 0 (0) n (%)
  Grade 5 AEs: 3%
  Hyperbilirubinemia: 0 (0) n (%)
  Leukopenia: 1 (3) n (%)
  Liver enzyme increase: 0 (0) n (%)
  Neutropenia: 3 (8) n (%)
  Patients who withdrew from study due to AEs: 0 [0%] n [%]
  Respiratory tract infection: 3 (8) n (%)
  Thrombocytopenia: 0 (0) n (%)
  Vascular hypertensive disorders (hypertension): 0 (0) n (%)
[3]
  Best response PR: 6 (43%) n (%)
  Best response SD or PD: 8 (57%) n (%)
[4]
  Effect of navitoclax on the PK of rituximab: does not affect the PK of rituximab
  Week 8 rituximab concentration, post-infusion: 576 ± 264 (n = 33) μg/mL
  Week 8 rituximab concentration, pre-infusion: 296 ± 175 (n = 33) μg/mL

## CC1(C)CCC(c2ccc(Cl)cc2)=C(CN2CCN(c3ccc(C(=O)NS(=O)(=O)c4ccc(N[C@H](CCN5CCOCC5)CSc5ccccc5)c(S(=O)(=O)C(F)(F)F)c4)cc3)CC2)C1 [navitoclax]
[2]; human
  Discontinuation of navitoclax due to hyperbilirubinemia: 1 n
  Discontinuation of navitoclax due to neutropenia: 1 n
  Discontinuation of navitoclax due to pain: 1 n
  Discontinuation of navitoclax due to reaction to the infusion of rituximab: 1 n
  Discontinuation of navitoclax due to serum sickness: 1 n
  Discontinuation of navitoclax due to thrombocytopenia: 1 n
  Patients who discontinued navitoclax due to an AE, total: 12 patients
[2]
  Incidence of SAEs compared to patients treated with rituximab alone: not increased
  Reports of bleeding: a single AE of self-limited epistaxis
[5]
  Time of maximum navitoclax concentration (Cmax) after oral administration: approximately 6 h
[5]; 100 mg
  AUC: 10500 ± 4100 ng·h/mL
  Cmax: 2300 ± 900 ng/mL
  Tmax: 6 h
[5]; 250 mg
  AUC: 61200 ± 31200 ng·h/mL
  Cmax: 3700 ± 2000 ng/mL
  Tmax: 6.1 h
[6]
  Overall response rate (ORR): 35%

## CC1(C)CCC(CN2CCN(c3ccc(C(=O)NS(=O)(=O)c4ccc(NCC5CCOCC5)c([N+](=O)[O-])c4)c(Oc4cnc5[nH]ccc5c4)c3)CC2)=C(c2ccc(Cl)cc2)C1 [ABT-199]
BCL2
  Affinity for BCL2: very high affinity
BCLXL
  BCLXL inhibition: effectively no BCLXL inhibition

Source: paper PMC4643417 (Leukemia & lymphoma, 2015)
